Source: ChEMBL document CHEMBL4354825, “Design and Synthesis of Basic Selective Estrogen Receptor Degraders for Endocrine Therapy Resistant Breast Cancer” (J Med Chem, 2019)
Active and inactive are the calls of the source. The rule behind the calls is not given here.

Experiments:
[1] = Antiproliferative activity against human MCF7:WS8 cells assessed as reduction in cell viability incubated for 5 days by Hoechst 33258 dye based assay relative to control; format: functional; settings: MCF7:WS8, 120 h
Outline: (§1)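 Cells were seeded at 5000 per well; MCF7:WS8 had been estrogen-stripped for 2 days first. Compounds were serially diluted in DMSO, with 0.01% DMSO as vehicle. The medium was removed on day 5 (MCF7:WS8) or day 7 (MCF7:5C), and cells were lysed by freezing at −80 °C overnight. DNA was measured by Hoechst 33258 fluorescence. Maximum efficacy was normalized to vehicle (0%) and no cells (100%); at least three biological replicates.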

[2] = cells; settings: Homo sapiens, MCF7:5C, 168 h
[3] = Antiproliferative activity against human MCF7:WS8 cells assessed as reduction in cell viability incubated for 5 days by Hoechst 33258 dye based assay; format: functional; settings: MCF7:WS8, 120 h; outline: as §1
[4] = target: T1, Estrogen receptor (Homo sapiens) (UniProt P03372); experiment: Inhibition of ERalpha in human MCF7:WS8 cells assessed as increase in degradation of ERalpha incubated for 24 hrs by In-Cell Western assay relative to control; format: cell-based
T1 sequence (whole entry): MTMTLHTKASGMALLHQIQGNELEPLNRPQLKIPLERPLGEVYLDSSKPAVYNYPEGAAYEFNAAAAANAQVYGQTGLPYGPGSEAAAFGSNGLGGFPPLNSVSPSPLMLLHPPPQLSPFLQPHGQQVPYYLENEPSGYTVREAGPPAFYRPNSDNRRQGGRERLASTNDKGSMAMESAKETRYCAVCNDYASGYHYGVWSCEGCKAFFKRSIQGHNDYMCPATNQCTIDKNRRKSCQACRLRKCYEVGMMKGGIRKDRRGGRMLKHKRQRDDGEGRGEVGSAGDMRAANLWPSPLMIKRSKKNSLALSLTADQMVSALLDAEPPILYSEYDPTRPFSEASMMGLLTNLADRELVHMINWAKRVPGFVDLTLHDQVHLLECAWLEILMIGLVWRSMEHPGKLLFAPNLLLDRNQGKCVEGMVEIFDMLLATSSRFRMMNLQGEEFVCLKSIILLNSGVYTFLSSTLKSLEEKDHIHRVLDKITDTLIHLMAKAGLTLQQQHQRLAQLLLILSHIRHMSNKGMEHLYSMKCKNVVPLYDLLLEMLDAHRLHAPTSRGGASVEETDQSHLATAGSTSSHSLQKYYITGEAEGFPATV
Outline: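 MCF7:WS8 cells were estrogen-stripped for 2 days and plated at 2.5 × 10^4 per well. After 48 h they were treated for 24 h. ERα was detected by in-cell western (H10 antibody), with signal normalized to CellTag 700.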

[5] = species: Homo sapiens; experiment: Cytotoxicity against human MCF7:WS8 3D spheroid cells assessed as reduction in tumor spheroid size at 10 nM incubated for 14 days
[6] = target: T2, Estrogen receptor (Homo sapiens, UniProt P03372); experiment: Antagonist activity at ERalpha in human MCF7:WS8 cells incubated for 18 hrs by dual luciferase reporter gene assay relative to control; format: cell-based
T2 sequence (P03372 whole entry): T1 sequence (whole entry)
Outline: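 MCF7:WS8 cells were estrogen-deprived for 3 days (phenol red-free RPMI, stripped FBS), then plated and grown 24 h. They were co-transfected for 6 h with a 3×vitellogenin ERE-firefly luciferase plasmid and a pRL-TK Renilla plasmid. Compounds were given in competition with 1 nM E2 for 18 h, then dual luciferase was read.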

[7] = species: Homo sapiens; experiment: Cytotoxicity against human MCF7:WS8 3D spheroid cells assessed as reduction in tumor cell viability at 10 nM incubated for 14 days by celltiter-glo 3D cell viability assay
[8] = target: T2, Estrogen receptor; experiment: Inhibition of ERalpha in human MCF7:WS8 cells assessed as increase in degradation of ERalpha incubated for 24 hrs by In-Cell Western assay; format: cell-based
Outline: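 MCF7:WS8 cells were estrogen-stripped for 2 days and plated at 2.5 × 10^4 per well. ERα was detected by in-cell western (H10 antibody), with signal normalized to CellTag 700.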

[9] = (§2) Antiproliferative activity against human MCF7:5C cells assessed as reduction in cell viability incubated for 7 days by Hoechst 33258 dye based assay relative to control; format: functional; settings: 168 h; outline: as §1
[10] = tested on: T47D; experiment: Cytotoxicity against human T47D 3D spheroid cells harboring Y537S mutant assessed as reduction in tumor cell viability at 10 nM incubated for 14 days by celltiter-glo 3D cell viability assay
[11] = tested on: T47D; experiment: Cytotoxicity against human T47D 3D spheroid cells harboring D538G mutant assessed as reduction in tumor cell viability at 10 nM incubated for 14 days by celltiter-glo 3D cell viability assay
[12] = tested on: T47D; experiment: Cytotoxicity against human T47D 3D spheroid cells assessed as reduction in tumor cell viability at 10 nM incubated for 14 days by celltiter-glo 3D cell viability assay
[13] = target: T1, Estrogen receptor (Homo sapiens); experiment: Induction of degradation of ERalpha in human MCF7:WS8 cells at 100 nM in presence of MG-132 incubated for 24 hrs by Western blot analysis; format: cell-based
[14] = Drug concentration in C57BL/6 mouse brain at 100 mg/kg, po measured after 2 hrs by LC/MS-MS analysis; format: ADME, organism-based; settings: read-out: Drug uptake
Outline: (§3)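 PK screen in female C57BL/6 mice (N = 3 per time point). Dosed by gavage at 100 mg/kg in HPβD/PEG-400. Plasma and brain were taken from perfused mice at 30 and 120 min. Quantified by LC-MS/MS in MRM mode, with standard curves in each matrix and a common internal standard. Values are mean and s.d.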

[15] = Drug concentration in C57BL/6 mouse brain at 100 mg/kg, po measured after 0.5 hrs by LC/MS-MS analysis; format: ADME, organism-based; settings: read-out: Drug uptake; outline: as §3
[16] = Plasma concentration in C57BL/6 mouse at 100 mg/kg, po measured after 2 hrs by LC/MS-MS analysis; format: ADME, organism-based; outline: as §3
[17] = Plasma concentration in C57BL/6 mouse at 100 mg/kg, po measured after 0.5 hrs by LC/MS-MS analysis; format: ADME, organism-based; outline: as §3
[18] = species: Homo sapiens; experiment: as §2; format: functional; outline: as §1
[19] = tested on: MCF7:TAM1; experiment: Cytotoxicity against human MCF7:TAM1 3D spheroid cells assessed as reduction in tumor cell viability at 10 nM incubated for 14 days by celltiter-glo 3D cell viability assay

Row | SMILES | Emax [1] [%] | IC50 ([2]; read-out: pIC50 (converted)) [nM] | IC50 [3] [nM] | Efficacy [4] [%] | IC50 [6] [nM] | IC50 [8] [nM] | Emax [9] [%] | other results
1 | O=C(c1cccc(F)c1)c1sc2cc(O)ccc2c1Oc1ccc(OC2CN(CCCF)C2)cc1 | 70 | 0.182 | 0.141 | – | – | – | – | –
2 | O=C(c1ccc(F)cc1)c1sc2cc(O)ccc2c1Oc1ccc(OCCN2CC(CF)C2)cc1 | 67 | 0.447 | 1.02 | 89 | 28 | 1.23 | 46 | Activity [5]: Active; Activity [7]: Active
3 | CC/C(=C(\c1ccc(O)cc1)c1ccc(OCCN(C)C)cc1)c1ccccc1 | – | – | – | – | – | – | – | Activity [10]: Active; Activity [11]: Active; Activity [12]: Active
4 | O=C(c1ccc(O)cc1)c1sc2cc(O)ccc2c1Oc1ccc(OCCN2CC(CF)C2)cc1 | 73 | – | 0.708 | 47 | 64 | 8.13 | – | IC50 [2]: > 100 nM
5 | Cc1ccccc1C(=O)c1sc2cc(O)ccc2c1Oc1ccc(OCCN2CC[C@@H](CF)C2)cc1 | 85 | 0.0871 | 0.0126 | 84 | – | 10.5 | 67 | –
6 | O=C(c1ccccc1)c1sc2cc(O)ccc2c1Oc1ccc(OCCN2CC(CF)C2)cc1 | 64 | 0.263 | 0.174 | 85 | 4.3 | 1.02 | 48 | –
7 | CCNCCc1ccc(CN(CC)c2cc(OC)ccc2[C@@H]2CCc3cc(O)ccc3C2)cc1 | – | – | – | – | – | – | – | Activity [13]: Active
8 | O=C(c1cccc(F)c1)c1sc2cc(O)ccc2c1Oc1ccc(OCCN2CC(CF)C2)cc1 | 78 | 0.295 | 0.229 | – | – | – | 36 | –
9 | Cc1cc(F)cc(C)c1C(=O)c1sc2cc(O)ccc2c1Oc1ccc(OCCN2CC[C@@H](CF)C2)cc1 | 66 | 1.07 | 0.631 | 84 | 12 | 5.89 | 34 | concentration at 2 h [14]: 276 nM; concentration at 0.5 h [15]: 121 nM; concentration at 2 h [16]: 163 nM; concentration at 0.5 h [17]: 211 nM
10 | CC1=C(c2cccc(O)c2)[C@H](c2ccc(OCCN3CC(CF)C3)cc2)Oc2ccc(O)cc21 | – | – | – | – | – | – | – | Activity [10]: Active; Activity [11]: Active; Activity [12]: Active
11 | Cc1cc(F)cc(C)c1C(=O)c1sc2cc(O)ccc2c1Oc1ccc(OC2CN(C3CC3)C2)cc1 | 62 | 0.141 | 0.0631 | 51 | 11 | 5.89 | 16 | –
12 | Cc1ccccc1C(=O)c1sc2cc(O)ccc2c1Oc1ccc(OCCN2CC(CF)C2)cc1 | 72 | 0.955 | 1.07 | 92 | 1.5 | 0.955 | 40 | –
13 | Cc1cc(F)ccc1C(=O)c1sc2cc(O)ccc2c1Oc1ccc(OC2CN(CCCF)C2)cc1 | 69 | 0.117 | 0.17 | 95 | 5.2 | 9.33 | 45 | –
14 | Cc1cc(O)ccc1C(=O)c1sc2cc(O)ccc2c1Oc1ccc(OCCN2CC(CF)C2)cc1 | 78 | 0.12 | 0.575 | 90 | 14 | 5.13 | 36 | –
15 | Cc1ccc(C(=O)c2sc3cc(O)ccc3c2Oc2ccc(OCCN3CC(CF)C3)cc2)c(C)c1 | 68 | 0.38 | 0.155 | 83 | 7.4 | 1.45 | 42 | –
16 | Cc1cc(F)ccc1C(=O)c1sc2cc(O)ccc2c1Oc1ccc(OCCN2CC(CF)C2)cc1 | 77 | 0.363 | 0.251 | 95 | 2.7 | 3.63 | 52 | –
17 | Cc1ccccc1C(=O)c1sc2cc(O)ccc2c1Oc1ccc(OC2CN(CCCF)C2)cc1 | 67 | 2.82 | 0.145 | 82 | 2.1 | 2.57 | 59 | Activity [5]: Active; Activity [7]: Active
18 | O=C(c1ccccc1)c1sc2cc(O)ccc2c1Oc1ccc(OC2CN(CCCF)C2)cc1 | 67 | 0.162 | 0.288 | 88 | 0.5 | 0.708 | 41 | –
19 | Cc1cc(F)cc(C)c1C(=O)c1sc2cc(O)ccc2c1Oc1ccc(OCCN2CC[C@H](CF)C2)cc1 | 70 | 1 | 0.407 | 42 | – | 3.02 | 42 | –
20 | Cc1ccccc1C(=O)c1sc2cc(O)ccc2c1Oc1ccc(OCCN2CCCCC2)cc1 | 68 | – | 0.407 | – | – | – | – | Emax [18]: inactive
21 | Cc1ccccc1C(=O)c1sc2cc(O)ccc2c1Oc1ccc(OCCN2CCC2)cc1 | 70 | 1.29 | 0.912 | 37 | – | 1.91 | 31 | –
22 | Cc1ccccc1C(=O)c1sc2cc(O)ccc2c1Oc1ccc(OCCN2CC(C)C2)cc1 | 69 | 0.263 | 0.0417 | 81 | 1.9 | 0.257 | 48 | –
23 | Cc1cc(F)cc(C)c1C(=O)c1sc2cc(O)ccc2c1Oc1ccc(OCCN2CC(CF)C2)cc1 | 73 | 2.14 | 0.468 | 85 | 3.5 | 1.41 | 47 | Activity [5]: Active; concentration at 2 h [14]: 588 nM; Activity [19]: Active; concentration at 0.5 h [15]: 750 nM; Activity [7]: Active; concentration at 2 h [16]: 659 nM; concentration at 0.5 h [17]: 786 nM
24 | O=C(c1ccc(OCCN2CCCCC2)cc1)c1c(-c2ccc(O)cc2)sc2cc(O)ccc12 [RALOXIFENE] | 69 | – | 2.4 | – | – | – | – | Emax [18]: inactive
